A short description of data set [1]: Clearance in rat hepatocytes assessed as per 10^6 cells. It counts as ADME, cell-based, Hepatocyte. Particulars: read-out: CLH.
Data set [2] in a line: Intrinsic clearance in human liver microsomes assessed per mg of protein. It counts as ADME, Microsome. As to conditions: read-out: CLH.
Data set [3] deals with Transient receptor potential cation channel subfamily V member 1 (Homo sapiens, UniProt Q8NER1). The data set is described as follows: Antagonist activity at human recombinant TRPV1 receptor assessed as inhibition of capsaicin-induced calcium uptake by FLIPR assay. The class given is functional. The essentials:
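Whole-cell fluorescence imaging assay (FLIPR II) of the rise in intracellular Ca2+ on capsaicin addition. Inhibition by the test compound is quantified.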

Data set [4] can be described thus: Aqueous solubility of the compound in sodium phosphate buffer at pH 7.4. The class given is physicochemical. The essentials: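 Solubility measured in 0.1 M sodium phosphate buffer.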
Data set [5] in a line: Half life in iv dosed Sprague-Dawley rat. The class given is ADME, organism-based. Particulars: in vivo.
Data set [6] can be described thus: Oral bioavailability in Sprague-Dawley rat. It counts as ADME, organism-based. Particulars: in vivo.
For data set [7], the system named is Rattus norvegicus. The data set is described as follows: Analgesic activity against carrageenan-induced thermal hyperalgesia in Sprague-Dawley rat assessed as paw withdrawal latency at 100 umol/kg, po after 30 mins after 3 hrs. It counts as functional. The essentials: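 Male Sprague-Dawley rats (125-200 g), groups of 7. Under isoflurane, 100 µl of 1% carrageenan is injected subcutaneously into the plantar left hind paw, and testing is done 3 h later. After 30 min acclimation on a 30 °C glass surface, radiant heat is focused on the affected paw. Withdrawal latency is the mean of two trials about 5 min apart, with a 20 s cut-off. Naïve rats serve as controls. Single oral dose.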

For data set [8], the system named is Rattus norvegicus. As to the kind of experiment: Analgesic activity against capsaicin-induced thermal hyperalgesia in Sprague-Dawley rat assessed as paw withdrawal latency at 90 umol/kg, po after 30 mins. The class given is functional. The essentials:
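Male Sprague-Dawley rats (125-200 g), groups of 7, acclimatized at least 3 days and tested in the light phase. Capsaicin 10 μg/5 μL is injected intradermally into the plantar left hind paw of restrained rats. Heat hyperalgesia is read 30 min later as radiant-heat paw withdrawal latency on a 30 °C glass surface: two trials about 5 min apart, averaged, 20 s cut-off. Naïve rats serve as controls. Single oral dose.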

In data set [9] the target is Transient receptor potential cation channel subfamily V member 1 (Rattus norvegicus) (UniProt O35433). As to the kind of experiment: Binding affinity to rat TRPV1 at 1 uM.
Data set [10] has as its system Rattus norvegicus. As to the kind of experiment: Toxicity in Sprague-Dawley rat assessed as effect on body temperature at 100 umol/kg, po. It counts as organism-based. As to conditions: in vivo.

Experimental findings from ChEMBL document CHEMBL2086386, “Potent and orally efficacious benzothiazole amides as TRPV1 antagonists” (Bioorg Med Chem Lett, 2012) are described below.

pIC50: −log10 of the molar value. Values after ≈ are worked out from the molar mass of the structure shown. Active and inactive are the calls of the source. Some results are limits rather than exact numbers.

Transient receptor potential cation channel subfamily V member 1, sequence (Q8NER1 whole entry): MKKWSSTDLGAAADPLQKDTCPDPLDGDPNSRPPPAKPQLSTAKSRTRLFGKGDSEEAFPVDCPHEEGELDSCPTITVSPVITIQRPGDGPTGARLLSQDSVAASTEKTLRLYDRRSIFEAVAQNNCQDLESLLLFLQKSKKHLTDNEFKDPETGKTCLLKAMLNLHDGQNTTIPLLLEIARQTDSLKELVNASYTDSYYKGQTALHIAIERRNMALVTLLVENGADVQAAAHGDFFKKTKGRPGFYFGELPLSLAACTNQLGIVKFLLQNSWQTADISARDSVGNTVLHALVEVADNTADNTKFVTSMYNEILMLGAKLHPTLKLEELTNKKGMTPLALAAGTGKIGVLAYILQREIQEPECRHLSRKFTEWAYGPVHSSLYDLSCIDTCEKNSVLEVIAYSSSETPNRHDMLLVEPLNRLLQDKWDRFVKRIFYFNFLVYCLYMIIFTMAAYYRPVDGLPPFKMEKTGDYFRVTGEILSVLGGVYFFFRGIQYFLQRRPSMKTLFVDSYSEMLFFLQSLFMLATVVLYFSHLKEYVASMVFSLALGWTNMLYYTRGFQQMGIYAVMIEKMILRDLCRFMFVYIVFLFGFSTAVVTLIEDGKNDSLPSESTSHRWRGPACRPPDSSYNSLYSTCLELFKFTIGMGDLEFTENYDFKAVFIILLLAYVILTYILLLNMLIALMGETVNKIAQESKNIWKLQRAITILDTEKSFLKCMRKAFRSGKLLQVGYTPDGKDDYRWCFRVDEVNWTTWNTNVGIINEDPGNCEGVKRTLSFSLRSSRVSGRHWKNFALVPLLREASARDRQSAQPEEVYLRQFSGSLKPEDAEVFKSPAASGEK
Transient receptor potential cation channel subfamily V member 1 (Rattus norvegicus), sequence (O35433 whole entry): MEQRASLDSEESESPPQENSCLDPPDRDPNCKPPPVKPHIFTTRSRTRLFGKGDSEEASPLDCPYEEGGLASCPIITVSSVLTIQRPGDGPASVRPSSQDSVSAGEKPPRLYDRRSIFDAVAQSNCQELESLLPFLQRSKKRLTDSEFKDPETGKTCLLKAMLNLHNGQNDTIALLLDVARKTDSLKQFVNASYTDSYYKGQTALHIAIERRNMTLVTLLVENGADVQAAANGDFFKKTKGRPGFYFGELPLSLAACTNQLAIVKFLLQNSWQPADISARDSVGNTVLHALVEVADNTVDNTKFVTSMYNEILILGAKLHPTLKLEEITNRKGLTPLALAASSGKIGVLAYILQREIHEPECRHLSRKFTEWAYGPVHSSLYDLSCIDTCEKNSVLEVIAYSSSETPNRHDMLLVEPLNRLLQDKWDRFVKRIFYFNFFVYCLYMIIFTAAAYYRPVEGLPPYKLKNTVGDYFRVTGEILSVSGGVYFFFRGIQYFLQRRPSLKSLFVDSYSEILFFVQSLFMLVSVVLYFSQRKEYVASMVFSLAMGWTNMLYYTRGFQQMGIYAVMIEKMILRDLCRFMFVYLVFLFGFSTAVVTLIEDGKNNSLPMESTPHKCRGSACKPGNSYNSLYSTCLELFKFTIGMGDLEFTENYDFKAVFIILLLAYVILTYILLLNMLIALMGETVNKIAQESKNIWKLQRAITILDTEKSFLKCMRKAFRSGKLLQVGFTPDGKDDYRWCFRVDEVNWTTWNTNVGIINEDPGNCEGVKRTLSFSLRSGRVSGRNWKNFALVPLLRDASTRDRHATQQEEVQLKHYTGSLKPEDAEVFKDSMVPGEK

A word on the pIC50: it is −log10 of the IC50, conventionally taken in molar units. As a reminder, the solubility is the dissolved amount per volume that the medium holds. Take `O=C(Nc1ccc2sc(CO)nc2c1)c1ccc(Cl)cc1`: in [1], the hepatocyte CLint amounted to 66 µL/min/1e6 cells. Also, the microsomal CLint in [2] worked out at 14 µL/min/mg. The pIC50 in data set [3] is 7.17. The molecule further came in with a solubility in data set [4] of 3 µM (≈ 0.956 µg/mL).
For the molecule `Cc1cc(Cl)ccc1C(=O)Nc1ccc2sc(CO)nc2c1`, in data set [1], the hepatocyte CLint is 17 µL/min/1e6 cells. Moreover, the pIC50 in data set [3] was 7.07. In data set [4], this molecule registered a solubility of 7 µM (≈ 2.33 µg/mL).
With `O=C(Nc1ccc2sc(CO)nc2c1)c1ccc(N2CCCCC2)nc1`, the solubility in data set [4] was determined as 4 µM (≈ 1.47 µg/mL).
As to `O=C(Nc1ccc2sc(CO)nc2c1)C1CCC(C(F)(F)F)CC1` (stereo not drawn), the pIC50 in data set [3] was below 5.00. The same molecule displayed a solubility in data set [4] of 77 µM (≈ 27.6 µg/mL).
Turning to `CC(C)(C)Oc1ccc(C(=O)Nc2ccc3sc(CO)nc3c2)cc1`, the microsomal CLint in [2] is 19 µL/min/mg. The pIC50 in data set [3] was 8.01. Besides, the concentration in solution in [4] (solubility) came to 64 µM (≈ 22.8 µg/mL).
For `Cc1nc2cc(NC(=O)c3ccc(C(C)(C)C)cc3)ccc2s1`, in data set [3], the pIC50 is 7.57. Further, the concentration in solution in [4] (solubility) was 2.2 µM (≈ 0.714 µg/mL).
Taken in the same sequence, the figures for `CCN(CC)Cc1ccc(C(=O)Nc2ccc3sc(CO)nc3c2)cc1` were below 5.00 and 5160 µM (≈ 1910 µg/mL).
`CC(C)(C)c1ccc(C(=O)Nc2ccc3sc(CN)nc3c2)cc1`: the pIC50 in data set [3] is 6.01.
`CC(C)Oc1ccc(C(=O)Nc2ccc3sc(CO)nc3c2)cc1`: the hepatocyte CLint in [1] came to 57 µL/min/1e6 cells. Further, in [2], the microsomal CLint is 12 µL/min/mg. In addition, in data set [3], the pIC50 is 7.48. Further, the solubility in [4] was found to be 38 µM (≈ 13 µg/mL).
On to `Cc1ccc(CCNC(=O)c2ccc3sc(CO)nc3c2)cc1`, for which the pIC50 in [3] was 5.79.
As to `Cn1nc(C(F)(F)F)cc1C(=O)Nc1ccc2sc(CO)nc2c1`, the microsomal CLint in [2] was 9 µL/min/mg. In data set [3], the pIC50 is 6.80. Moreover, the solubility in [4] was 14 µM (≈ 4.99 µg/mL).
With `O=S(=O)(Nc1ccc(C(F)(F)F)cc1)c1ccc2sc(CO)nc2c1`, the pIC50 in data set [3] was 5.25.
What is called half-life is the time in which the quantity being followed falls by half. A lower half-life goes with rapid decline. The term bioavailability denotes dose-corrected exposure relative to a reference, in per cent. Lower therefore signals little systemic uptake. Take `Cc1cc(Br)ccc1C(=O)Nc1ccc2sc(CO)nc2c1`: in data set [1], the hepatocyte CLint was 24 µL/min/1e6 cells. In [5], the half-life is 2.4 h. In data set [6], this molecule returned a bioavailability of 53%. In addition, the Activity in data set [7] was 35%; in [8], 72%; in data set [10], “Non-toxic”. Besides, in [9], the result was Active. Moreover, the pIC50 in data set [3] is 7.28. In [4], this molecule came in with a solubility of 10 µM (≈ 3.77 µg/mL).
Turning to `O=C(Nc1ccc2sc(CO)nc2c1)c1ccc(C(F)(F)F)nc1`, the microsomal CLint in data set [2] worked out at 13 µL/min/mg. In data set [4], this molecule returned a solubility of 61 µM (≈ 21.6 µg/mL).
On to `O=C(Nc1ccc2sc(CO)nc2c1)c1ccc(C(F)(F)F)cc1`, for which the pIC50 in data set [3] was 7.92.
Turning to `O=C(Nc1ccc2sc(CO)nc2c1)c1ccc(OCC(F)(F)F)nc1`, in data set [3], the pIC50 is 7.39. The concentration in solution in data set [4] (solubility) was 9 µM (≈ 3.45 µg/mL).
In the case of `CC(O)c1nc2cc(NC(=O)c3ccc(C(C)(C)C)cc3)ccc2s1` (racemic), in data set [3], the pIC50 was 6.65.
Regarding `C#Cc1ccc(C(=O)Nc2ccc3sc(CO)nc3c2)cc1`, the pIC50 in data set [3] was 6.76. This molecule gave a solubility in data set [4] of 25 µM (≈ 7.71 µg/mL).
`CC(C)(C)Oc1cccc(C(=O)Nc2ccc3sc(CO)nc3c2)c1`: in data set [3], the pIC50 is 5.97. Also, the solubility in [4] is 181 µM (≈ 64.5 µg/mL).
In the case of `CC(C)(C)c1ccc(CNc2ccc3sc(CO)nc3c2)cc1`, the pIC50 in [3] is 6.08.
Regarding `O=S(=O)(Nc1ccc2sc(CO)nc2c1)c1ccc(Br)cc1`, in data set [3], the pIC50 is below 5.00.
Consider `Cc1cc(OC(C)C)ccc1C(=O)Nc1ccc2sc(CO)nc2c1`, for which the hepatocyte CLint in data set [1] is 12 µL/min/1e6 cells. The same molecule showed a solubility in [4] of 9 µM (≈ 3.21 µg/mL).
Turning to `CC(C)(C)c1ccc(C(=O)Nc2ccc3sc(CNS(C)(=O)=O)nc3c2)cc1`, the pIC50 in [3] was 6.15.
Take `Cc1ccc(-c2cc(C(F)(F)F)nn2-c2ccc(S(N)(=O)=O)cc2)cc1` [CELECOXIB]: in data set [7], the Activity is given as 35%.
Regarding `CC(=O)NCc1nc2cc(NC(=O)c3ccc(C(C)(C)C)cc3)ccc2s1`, in data set [3], the pIC50 was 5.62.
Take `CC(C)(C)c1ccc(C(=O)Nc2ccc3sc(CO)nc3c2)cc1`: the microsomal CLint in data set [2] is 57 µL/min/mg. The pIC50 in data set [3] is 8.43. Besides, the concentration in solution in data set [4] (solubility) was 6 µM (≈ 2.04 µg/mL).
For `CCOCc1ccc(C(=O)Nc2ccc3sc(CO)nc3c2)cc1` the same measures were 24 µL/min/mg, 6.31 and 37 µM (≈ 12.7 µg/mL).
For `CC(C)(C)c1ccc(NC(=O)c2ccc3sc(CO)nc3c2)cc1`, the pIC50 in data set [3] is below 5.00.
As to `O=C(Nc1ccc2sc(CO)nc2c1)c1ccc(Br)cc1`, in [1], the hepatocyte CLint worked out at 54 µL/min/1e6 cells. The pIC50 in [3] was 7.58. This molecule came in with a solubility in [4] of 5 µM (≈ 1.82 µg/mL).
With `O=C(Nc1ccc2sc(CO)nc2c1)c1ccc(CN2CCOCC2)cc1`, in data set [2], the microsomal CLint stood at 13 µL/min/mg. The pIC50 in [3] is below 5.00. This molecule showed a solubility in data set [4] of 419 µM (≈ 161 µg/mL).
`CC(C)(C)OCc1ccc(C(=O)Nc2ccc3sc(CO)nc3c2)cc1`: in [3], the pIC50 was 7.28. Moreover, the solubility in data set [4] stood at 11 µM (≈ 4.08 µg/mL).
